Measured values of several laboratories.
Lines come from different studies, so protocols differ. Values after ≈ are worked out from the molar mass of the structure shown.

COc1ccc(NC(=O)NCc2cn(Cc3ccc(Br)cc3)nn2)cc1
viability (Huh-7; cell growth or viability, CCK-8; 50 µM, 48 h): 87.2%

O=C(Nc1ccc(Cl)cc1)Nc1cccc(-c2cn(Cc3ccc(Cl)cc3)nn2)c1
viability (Huh-7; cell growth or viability, CCK-8; 50 µM, 48 h): 84%

O=C(Cn1ccnc1[N+](=O)[O-])NCc1ccccc1
IC50 (Trypanosoma cruzi; parasite growth; 24 h, trypomastigote): 1.04 µg/mL (≈ 4 µM)

COc1ccc(Nc2cnnc3cc(-c4cnc(N5CCCN(C)CC5)nc4)ccc23)nc1
EC50 (Trypanosoma cruzi; parasite growth; C2C12; intracellular, amastigote): 7500 nM

COc1ccc(NC(=O)Nc2cccc(-c3cn(Cc4cccc(Cl)c4)nn3)c2)cc1
viability (Huh-7; cell growth or viability, CCK-8; 50 µM, 72 h): 10.8%

COc1ccc(Nc2cnnc3ccc(-c4cnc(N5CCN(C)CC5)nc4)cc23)cc1Cl
EC50 (Trypanosoma cruzi; parasite growth; C2C12; intracellular, amastigote): 5700 nM

O=C(Nc1ccc(Cl)cc1)Nc1ccc(-c2cn(Cc3ccc(Cl)cc3)nn2)cc1
viability (Huh-7; cell growth or viability, CCK-8; 50 µM, 48 h): 83.6%

COc1ccc(NC(=O)Nc2cccc(-c3cn(Cc4ccc(Cl)cc4)nn3)c2)cc1
viability (Huh-7; cell growth or viability, CCK-8; 50 µM, 48 h): 67.1%

COc1ccc(Nc2cnnc3ccc(-c4cnc(N5CCCN(C)CC5)nc4)cc23)cc1Cl
EC50 (Trypanosoma cruzi; parasite growth; C2C12; intracellular, amastigote): 930 nM

O=C(Nc1cccc(-c2cn(Cc3ccc(Br)cc3)nn2)c1)Nc1ccccc1Br
viability (Huh-7; cell growth or viability, CCK-8; 50 µM, 72 h): 10.8%

COc1ccc(NC(=O)Nc2ccc(-c3cn(Cc4cccc(Cl)c4)nn3)cc2)cc1
viability (Huh-7; cell growth or viability, CCK-8; 50 µM, 72 h): 82.5%

Cc1ccc(Nc2cnnc3ccc(-c4ccc(N5CCN(C)CC5)cc4)cc23)cn1
EC50 (Trypanosoma cruzi; parasite growth; C2C12; intracellular, amastigote): 3300 nM

O=C(Nc1ccc(-c2cn(Cc3ccc(Cl)cc3)nn2)cc1)Nc1ccccc1Br
viability (Huh-7; cell growth or viability, CCK-8; 50 µM, 48 h): 80.2%

Cc1ccc(Nc2cnnc3cc(-c4ccc(N5CCN(C)CC5)cc4)ccc23)cn1
EC50 (Trypanosoma cruzi; parasite growth; C2C12; intracellular, amastigote): 1300 nM

O=C(Nc1cccc(-c2cn(Cc3ccc(Cl)cc3)nn2)c1)Nc1ccccc1Br
viability (Huh-7; cell growth or viability, CCK-8; 50 µM, 48 h): 53.1%

CN1CCN(c2ccc(-c3ccc4c(Nc5ncccn5)cnnc4c3)cc2)CC1
EC50 (Trypanosoma cruzi; parasite growth; C2C12; intracellular, amastigote): 2600 nM

O=C(NCc1cn(Cc2ccc(Br)cc2)nn1)Nc1ccccc1Br
viability (Huh-7; cell growth or viability, CCK-8; 50 µM, 72 h): 72.9%

Cc1ccccc1Cn1cc(-c2cccc(NC(=O)Nc3ccc(F)cc3)c2)nn1
viability (Huh-7; cell growth or viability, CCK-8; 50 µM, 72 h): 12.5%

O=C(Nc1ccc(Cl)cc1)Nc1ccc(-c2cn(Cc3ccc(Br)cc3)nn2)cc1
viability (Huh-7; cell growth or viability, CCK-8; 50 µM, 48 h): 98.4%

COc1ccc(NC(=O)NCc2cn(Cc3ccc(Cl)cc3)nn2)cc1
viability (Huh-7; cell growth or viability, CCK-8; 50 µM, 72 h): 99%

Cc1ccc(C(C)C)c(OC2=C(Cl)C(=O)c3ccccc3C2=O)c1
MIC (Alternaria alternata; microbial growth, broth dilution): 12 µg/mL (≈ 35.2 µM)

COc1ccc(Nc2cnnc3ccc(-c4ccc(N5CCN(C)CC5)cc4)cc23)cc1Cl
EC50 (Trypanosoma cruzi; parasite growth; C2C12; intracellular, amastigote): 2400 nM

COc1ccc(NC(=O)Nc2ccc(-c3cn(Cc4ccc(Br)cc4)nn3)cc2)cc1
viability (Huh-7; cell growth or viability, CCK-8; 50 µM, 72 h): 91.2%
